Converted amounts (≈) assume the structure as drawn.
Tested on: Staphylococcus aureus
Experiment: Antimicrobial activity against methicillin-resistant Staphylococcus aureus SG 511 by broth dilution method
Assay type: functional
Outline: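 MIC was determined by broth dilution following NCCLS guidelines, using S. aureus SG 511 (MRSA).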

Structure (SMILES)	MIC [µg/mL]
O=C(O)c1cccc2c1Nc1ccccc1N2C(=O)CO	100 (≈ 352 µM)
O=C(O)c1cn(C2CC2)c2cc(N3CCNCC3)c(F)cc2c1=O [CIPROFLOXACIN]	12.5 (≈ 37.7 µM)
CC(C)(O)/C=C/c1cccc2nc3cccc(C(=O)O)c3nc12	100 (≈ 324 µM)
C/C(=C\Cc1cccc2nc3cccc(C(=O)O)c3nc12)CO	100 (≈ 324 µM)
O=C(O)c1cccc2nc3ccccc3nc12 [PHENAZINE-1-CARBOXYLIC ACID]	100 (≈ 446 µM)

Tested on: Mycolicibacterium fortuitum
Experiment: Antimicrobial activity against Mycobacterium fortuitum IMET 10667 by broth dilution method
Assay type: functional
Outline: (§1)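 MIC was determined by broth dilution following the NCCLS standard method.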

Structure (SMILES)	MIC [µg/mL]
O=C(O)c1cccc2c1Nc1ccccc1N2C(=O)CO	50 (≈ 176 µM)
O=C(O)c1cn(C2CC2)c2cc(N3CCNCC3)c(F)cc2c1=O [CIPROFLOXACIN]	0.1 (≈ 0.302 µM)
CC(C)(O)/C=C/c1cccc2nc3cccc(C(=O)O)c3nc12	25 (≈ 81.1 µM)
C/C(=C\Cc1cccc2nc3cccc(C(=O)O)c3nc12)CO	25 (≈ 81.1 µM)
O=C(O)c1cccc2nc3ccccc3nc12 [PHENAZINE-1-CARBOXYLIC ACID]	50 (≈ 223 µM)

Tested on: Mycolicibacterium aurum
Experiment: Antimicrobial activity against Mycobacterium aurum SB 66 by broth dilution method
Assay type: functional
Outline: as §1

Structure (SMILES)	MIC [µg/mL]
O=C(O)c1cccc2c1Nc1ccccc1N2C(=O)CO	50 (≈ 176 µM)
O=C(O)c1cn(C2CC2)c2cc(N3CCNCC3)c(F)cc2c1=O [CIPROFLOXACIN]	0.1 (≈ 0.302 µM)
CC(C)(O)/C=C/c1cccc2nc3cccc(C(=O)O)c3nc12	25 (≈ 81.1 µM)
C/C(=C\Cc1cccc2nc3cccc(C(=O)O)c3nc12)CO	25 (≈ 81.1 µM)
O=C(O)c1cccc2nc3ccccc3nc12 [PHENAZINE-1-CARBOXYLIC ACID]	50 (≈ 223 µM)

Tested on: Mycolicibacterium vaccae
Experiment: Antimicrobial activity against Mycobacterium vaccae IMET 10670 by broth dilution method
Assay type: functional
Outline: as §1

Structure (SMILES)	MIC [µg/mL]
O=C(O)c1cccc2c1Nc1ccccc1N2C(=O)CO	25 (≈ 87.9 µM)
O=C(O)c1cn(C2CC2)c2cc(N3CCNCC3)c(F)cc2c1=O [CIPROFLOXACIN]	0.1 (≈ 0.302 µM)
CC(C)(O)/C=C/c1cccc2nc3cccc(C(=O)O)c3nc12	25 (≈ 81.1 µM)
C/C(=C\Cc1cccc2nc3cccc(C(=O)O)c3nc12)CO	25 (≈ 81.1 µM)
O=C(O)c1cccc2nc3ccccc3nc12 [PHENAZINE-1-CARBOXYLIC ACID]	25 (≈ 111 µM)

Tested on: Mycolicibacterium smegmatis
Experiment: Antimicrobial activity against Mycobacterium smegmatis SG 987 by broth dilution method
Assay type: functional
Outline: as §1

Structure (SMILES)	MIC [µg/mL]
O=C(O)c1cccc2c1Nc1ccccc1N2C(=O)CO	50 (≈ 176 µM)
O=C(O)c1cn(C2CC2)c2cc(N3CCNCC3)c(F)cc2c1=O [CIPROFLOXACIN]	0.78 (≈ 2.35 µM)
CC(C)(O)/C=C/c1cccc2nc3cccc(C(=O)O)c3nc12	50 (≈ 162 µM)
C/C(=C\Cc1cccc2nc3cccc(C(=O)O)c3nc12)CO	50 (≈ 162 µM)
O=C(O)c1cccc2nc3ccccc3nc12 [PHENAZINE-1-CARBOXYLIC ACID]	50 (≈ 223 µM)

Tested on: Mycobacterium avium complex sp.
Experiment: Antimicrobial activity against Mycobacterium avium complex by BACTEC radiometric assay
Assay type: functional

Structure (SMILES)	MIC [µg/mL]
CC(C)/N=c1\cc2n(-c3ccc(Cl)cc3)c3ccccc3nc-2cc1Nc1ccc(Cl)cc1 [CLOFAZIMINE]	0.12 (≈ 0.253 µM)

Tested on: Mycobacterium tuberculosis
Experiment: Antimicrobial activity against Mycobacterium tuberculosis by BACTEC radiometric assay
Assay type: functional

Structure (SMILES)	MIC [µg/mL]
CC(C)/N=c1\cc2n(-c3ccc(Cl)cc3)c3ccccc3nc-2cc1Nc1ccc(Cl)cc1 [CLOFAZIMINE]	0.12 (≈ 0.253 µM)

— ChEMBL document CHEMBL3232807, “Genomics-guided discovery of endophenazines from Kitasatospora sp. HKI 714” (2014)
